What was measured:
HT-29 [1] = assay: Growth inhibition of HT29 cells assessed as relative survival at 150 uM after 2 hrs relative to control; assay type: functional, Homo sapiens
Method in brief: (§1)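 HT-29 colon carcinoma cells were exposed to drug for 2 h at 41°C, with DMSO as vehicle. Drug was then washed off and cells grown 14 days in fresh medium. Colonies of more than 50 cells were stained with crystal violet and counted. Survival was corrected for plating efficiency (vehicle, 2 h, 37°C) and for 2 h drug exposure at 37°C; vehicle at 41°C was set to 1.0. Student's t test.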

HT-29 [2] = assay: Cell survival of human HT29 cells at 150 uM after 2 hrs; assay type: functional; details: HT-29, 2 h, read-out: Survival
HT-29 [3] = assay: Growth inhibition of HT29 cells assessed as relative survival at 50 uM after 2 hrs relative to control; assay type: functional, Homo sapiens; method in brief: as §1
HT-29 [4] = assay: Growth inhibition of HT29 cells at 50 uM after 2 hrs; assay type: functional; details: Homo sapiens, HT-29, 2 h; method in brief: as §1

SMILES	Survival (HT-29 [1])	viability at 150 µM (HT-29 [2]) [%]	Survival (HT-29 [3])	inhibition at 50 µM (HT-29 [4]) [%]
OC1/C(=C/c2cn(Cc3ccccc3)c3ccc(Br)cc23)N2CCC1CC2 (configuration not stated)	0.59	> 70	–	–
Cc1ccc(Cn2cc(/C=C3/C(=O)C4CCN3CC4)c3ccccc32)cc1	1	> 70	–	–
O=C1/C(=C/c2cn(Cc3ccccc3Br)c3ccc(Br)cc23)N2CCC1CC2	0.96	> 70	–	–
COc1ccc2c(c1)c(/C=C1/C(O)C3CCN1CC3)cn2Cc1ccccc1 (configuration not stated)	–	< 70	0.76	–
O=C1/C(=C/c2cn(Cc3ccccc3)c3ccccc23)N2CCC1CC2	0.5	–	–	–
O=C1/C(=C/c2cn(Cc3ccc(F)cc3)c3ccc(Br)cc23)N2CCC1CC2	0.81	> 70	–	–
COc1ccc(Cn2cc(/C=C3/C(=O)C4CCN3CC4)c3cc(Br)ccc32)cc1	0.86	> 70	–	–
OC1/C(=C/c2cn(Cc3ccccc3)c3ccccc23)N2CCC1CC2 (racemic)	0.06	–	1	93
OC1/C(=C/c2cn(Cc3ccc(Cl)cc3)c3ccc(Br)cc23)N2CCC1CC2 (configuration not stated)	0.9	> 70	–	–
OC1/C(=C/c2cn(Cc3ccccc3Br)c3ccc(Br)cc23)N2CCC1CC2 (configuration not stated)	0.58	> 70	–	–
Cc1ccc(Cn2cc(/C=C3/C(O)C4CCN3CC4)c3cc(Br)ccc32)cc1 (configuration not stated)	0.78	> 70	–	–
OC1/C(=C/c2cn(Cc3ccc(F)cc3)c3ccc(Br)cc23)N2CCC1CC2 (configuration not stated)	0.52	> 70	–	–
O=C1/C(=C/c2cn(Cc3ccccc3)c3ccc(Br)cc23)N2CCC1CC2	1	> 70	–	–
O=C1/C(=C/c2cn(Cc3ccc(F)cc3)c3ccccc23)N2CCC1CC2	0.71	> 70	–	–
Cc1ccc(Cn2cc(/C=C3/C(=O)C4CCN3CC4)c3cc(C)ccc32)cc1	1	> 70	–	–
COc1ccc2c(c1)c(/C=C1/C(=O)C3CCN1CC3)cn2Cc1ccccc1	0.75	> 70	–	–
OC1/C(=C/c2cn(Cc3ccc(F)cc3)c3ccccc23)N2CCC1CC2 (configuration not stated)	–	< 70	0.7	–
Cc1ccc2c(c1)c(/C=C1/C(=O)C3CCN1CC3)cn2Cc1ccccc1	0.98	> 70	–	–
OC1/C(=C/c2cn(Cc3ccc(Cl)cc3)c3ccccc23)N2CCC1CC2 (configuration not stated)	–	< 70	0.07	–
COc1ccc(Cn2cc(/C=C3/C(O)C4CCN3CC4)c3cc(Br)ccc32)cc1 (configuration not stated)	0.61	> 70	–	–
Cc1ccc(Cn2cc(/C=C3/C(O)C4CCN3CC4)c3ccccc32)cc1 (configuration not stated)	–	< 70	0.59	–
Cc1ccc2c(c1)c(/C=C1/C(O)C3CCN1CC3)cn2Cc1ccccc1 (configuration not stated)	1	> 70	–	–
O=C1/C(=C/c2cn(Cc3ccc(Cl)cc3)c3ccc(Br)cc23)N2CCC1CC2	1	> 70	–	–
Cc1ccc(Cn2cc(/C=C3/C(=O)C4CCN3CC4)c3cc(Br)ccc32)cc1	1	> 70	–	–
Cc1ccc(Cn2cc(/C=C3/C(O)C4CCN3CC4)c3cc(C)ccc32)cc1 (configuration not stated)	–	< 70	0.59	–
O=C1/C(=C/c2cn(Cc3ccc(Cl)cc3)c3ccccc23)N2CCC1CC2	0.56	> 70	–	–

From ChEMBL document CHEMBL1138305, “Novel substituted (Z)-2-(N-benzylindol-3-ylmethylene)quinuclidin-3-one and (Z)-(+/-)-2-(N-benzylindol-3-ylmethylene)quinuclidin-3-ol derivatives as potent thermal sensitizing agents” (2007)
